Hits are enriched below; roughly 1.9% of the tested compounds scored in any of these assays.
NPY1 pot ag: potentiators or agonists of human neuropeptide Y receptor Y1; P25929; NPY-Y1 expressing cells, potentiator/agonist activation; activation, % at 3.6 µM; 220,000 compounds, 0.37% hits; AID 1304; in the data active = activation above about 33%, passing the limit was not always enough;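 note: cells stimulated with NPY at EC10 then isoproterenol at EC100; 0% = low agonist plus stimulus and 100% = saturating agonist plus stimulus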
Target sequence (P25929 whole entry, looked up): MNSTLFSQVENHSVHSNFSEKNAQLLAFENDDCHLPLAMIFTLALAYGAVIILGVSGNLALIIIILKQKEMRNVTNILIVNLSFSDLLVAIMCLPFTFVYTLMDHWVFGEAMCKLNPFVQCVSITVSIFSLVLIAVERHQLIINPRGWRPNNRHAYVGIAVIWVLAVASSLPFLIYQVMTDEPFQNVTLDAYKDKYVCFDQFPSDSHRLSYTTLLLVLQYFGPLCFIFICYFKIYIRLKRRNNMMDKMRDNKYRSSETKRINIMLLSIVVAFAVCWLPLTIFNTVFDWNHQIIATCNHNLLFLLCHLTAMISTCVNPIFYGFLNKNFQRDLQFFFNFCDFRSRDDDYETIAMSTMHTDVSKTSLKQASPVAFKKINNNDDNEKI
NPY Y2 blocker: blocks the human neuropeptide Y Y2 receptor; NPY-Y2 expressing cells, antagonist mode; inhibition, % at 2.7 µM; 140,000 compounds, 0.99% hits; in the data active = inhibition above about 17%;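 note: 0% = vehicle with agonist challenge and 100% = reference antagonist with challenge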
NPY2 pot ag: potentiates or activates human NPY-Y2 receptor. P49146. cells expressing NPY-Y2, potentiator/agonist read-out. activation, % at 3.6 µM. 220,000 compounds, 0.45% hits; in the data active = activation above about 27%;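 note: cells stimulated with NPY near EC25 plus isoproterenol at EC100; 0% = vehicle plus submaximal agonist and 100% = vehicle plus saturating agonist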
NPY Y1 blocker: antagonists of human neuropeptide Y receptor Y1; AID 1040; inhibition, % at 3.6 µM; HEK293-CNG Y1 cells, membrane potential fluorescence; NPY at EC95, then isoproterenol; 200,000 compounds, 1% hits; P25929;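 active = inhibition above the campaign mean inhibition of all tested compounds plus 3 SD, cut at about 20% in these data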;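 note: 0% = DMSO wells given NPY plus isoproterenol and 100% = isoproterenol alone without NPY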
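Test system – HEK293 Y1/CNG channel cell line · Also added – NPY agonist 25 nM, then isoproterenol 1 µM plus Ro 20-1724 25 µM · Compound dosing – one concentration, 3.6 µM, in 0.4% DMSO · Schedule – compound incubation 1 h at room temperature, readout 45 min post-stimulation · Technique – fluorescence, membrane potential probe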
* = called active by the depositor; nt = no result shown.

SMILES | NPY1 pot ag | NPY Y2 blocker | NPY2 pot ag | NPY Y1 blocker
CC(C)CCC(O)(CCC(C)C)C(=O)NNc1ccccc1 | -7 | 13 | -1 | 15
Cc1ccc(S(=O)(=O)NCC(=O)OCC(=O)NCc2ccc(F)cc2)cc1 | -1 | nt | 1 | -9
CC(C)(C)c1nn(-c2ccccc2)c2[nH]c(=O)c(CNc3ccc4c(c3)OCCO4)cc12 | 54* | -3 | 39* | -12
O=C(Nc1ccc(CN2CCCCC2)cc1)c1cc(Br)ccc1Cl | -14 | nt | -9 | 8
COc1cccc(NC(=O)c2ccc(NC(C)=O)cc2)c1 | -11 | 1 | -11 | -1
Cn1ncc(C#N)c1/N=C/N(Cc1ccccc1)Cc1ccccc1 | -70 | 26* | -32 | 22*
COc1ccc(-n2nc(C(=O)c3cccs3)cc(-c3nc4ccccc4[nH]3)c2=N)cc1 | 33 | -1 | 28 | -8
COc1ccccc1CNC(=O)CSc1ccccc1 | 17 | nt | -9 | -5
COc1ccc(-n2cc(C#N)c(=O)[nH]c2=O)cc1 | 4 | nt | -3 | 2
COc1ccc(OC)c(C(c2nnnn2C2CCCC2)N2CCc3ccccc3C2)c1 (stereo not given) | -17 | 18* | -5 | 21*
CC(C)(C)CC(=O)Nc1nnc(SCC(=O)Nc2ccccc2F)s1 | -1 | nt | -16 | 21*
CC1(C)C(N(O)C(=O)Nc2ccc(Cl)cc2)N(c2ccc(Cl)cc2)C(=O)N1CC(=O)NN (stereo not given) | 41* | 0 | 43* | -8
Cc1nc2sccn2c(=O)c1CCN1CCC(=C(c2ccc(F)cc2)c2ccc(F)cc2)CC1 | -58 | 39* | -21 | 29*
Cc1cc(-n2cnc(-c3cn[nH]c3C)n2)no1 | 14 | nt | -1 | nt
Clc1ccc(CN(Cc2ccc(Cl)cc2)c2nn[nH]n2)cc1 | -30 | nt | -26 | 31*
O=C1c2ccccc2C(=O)N1CCCCCc1nc(-c2ccccc2)no1 | -19 | 12 | -5 | 22*
O=C(Nc1ccc(Br)cc1F)c1cccnc1 | -4 | 5 | -11 | -1
COC(=O)c1cn(-c2ccccc2)nc1-c1ccc(OC)cc1 | -27 | nt | -4 | 7
Cc1ccc(-n2c(C)cc(/C=N/NC(=O)Cn3c4ccccc4c(=O)c4ccccc43)c2C)cc1 | 61* | 1 | 56* | -5
CCOc1ccccc1C(=O)N1CCN(c2cccc(Cl)c2)CC1 | -17 | 17* | -14 | 30*
COc1ccc(C2CN=NC2C(=O)c2ccccc2)cc1 (stereo not given) | 11 | nt | 0 | nt
O=C(NC1CCCCC1)C(c1ccc(F)cc1)N(Cc1ccco1)C(=O)Cn1nnc2ccccc21 (stereo not given) | -17 | 36* | 1 | 23*
CC(C)Cc1csc(NC(=O)c2ccc(Br)cc2)c1C(=O)O | -32 | nt | -31 | nt
COC(=O)C1=C(C)N(C)C(C)=C(C(=O)OC)C1c1ccccn1 | -23 | 1 | 4 | 2
CCOc1cc(C(=O)N/N=C\c2cn(CC)nc2C)cc(OCC)c1OCC | -15 | 1 | -12 | 2
SMILES | NPY1 pot ag | NPY Y2 blocker | NPY2 pot ag | NPY Y1 blocker
COc1ccccc1Oc1cc(C#N)c(C#N)cc1-n1nnc2ccccc21 | -36 | 19* | -19 | 46*
Cc1ccc(-c2c(C(=O)N(C)Cc3ccccc3)oc(=O)c3ccccc23)cc1 | -29 | 34* | -20 | 35*
Cc1cccc(OCC(=O)O/N=C(\N)Cc2ccc(Cl)cc2)c1 | -29 | 23* | -33 | 16
CCn1c(=O)cc(SCC(=O)N2CCN(c3ccccn3)CC2)c2ccccc21 | -14 | 7 | -21 | 1
FC(F)(F)COc1nc(N2CCOCC2)nc(N(c2ccccc2)c2ccccc2)n1 | -21 | 20* | -8 | 21*
Cc1sc(N)nc1C12CC3CC(CC(C3)C1)C2 | 47* | nt | 35* | -11
COc1ccc(C(C)(C)C)cc1NC(=O)c1cc(S(=O)(=O)N(C)C)ccc1N1CCCC1 | 0 | 22* | 4 | 25*
COC(=O)c1cc(S(=O)(=O)n2nc(C)c(Br)c2C)c(Cl)cc1Cl | 52* | 4 | 34* | -6
CCc1noc(C)c1C(=O)Nc1nc(-c2cc(C)ccc2C)c(C)s1 | 4 | 1 | -15 | -2
c1coc(CNc2nc3ccccc3n2CCN2CCOCC2)c1 | 7 | 2 | 8 | 3
O=C(CSc1nnc(-c2cccs2)n1CC1CCCO1)N1CCCC1 (stereo not given) | 5 | nt | -2 | -1

Compound activity: PubChem, The Scripps Research Institute Molecular Screening Center
